Data as given in paper PMC5495021 (Leukemia & lymphoma, 2015).
“Also recorded” adds a separate entry of the source. Read-outs that look alike come from different tables or passages of the source.

Assays:
[1] = system: refractory/relapsed acute leukemias or high-risk myelodysplastic syndromes; test: Anti-leukemic efficacy; assay type: in vivo, human
Procedure, shortened: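 Adults with refractory/relapsed acute leukemia, accelerated/blast-phase CML, or high-risk MDS received IV infusion daily for 5 days per course, starting at 1.2 mg/m2/day with dose escalation. Response was graded by IWG criteria (acute leukemia/MDS) or European LeukemiaNet definitions (CML). Marrow aspirate/biopsy at baseline, course 2 Day 11–14, every 2 courses, and end of study. Descriptive statistics.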

[2] = system: epidermal growth factor receptor (EGFR); details: preclinical; cited from earlier work
[3] = Safety / adverse events and DLT in phase I dose escalation study
CYP2D6 = CYP2D6 (Homo sapiens, UniProt P10635); test: Contribution of CYP enzymes to metabolism; assay type: in vitro ADME
[4] = Plasma pharmacokinetics of SAR103168 in phase I patients; assay type: in vivo, human
xenograft models = details: cited from earlier work
Tie2 = details: preclinical; cited from earlier work
[5] = system: vascular endothelial growth factor receptor type 2 (VEGFR2); details: preclinical; cited from earlier work
Protein binding = assay type: in vitro ADME, human; details: no saturation over a clinically relevant concentration range
human AML leukemic cells = details: animals implanted with human AML leukemic cells; cited from earlier work
[6] = system: fibroblast growth factor receptor (FGFR); details: preclinical; cited from earlier work
BCR-Abl kinase = details: preclinical; cited from earlier work
Src kinase family = details: preclinical; cited from earlier work
[7] = system: platelet-derived growth factor receptor (PDGFR); details: preclinical; cited from earlier work
[8] = cited from earlier work
[9] = human, in vivo
[10] = preclinical toxicology studies; cited from earlier work
[11] = system: vascular endothelial growth factor receptor type 1 (VEGFR1); details: preclinical; cited from earlier work
[12] = system: acute and chronic myeloid leukemic cells; details: inhibition of proliferation and induction of apoptosis; cited from earlier work
[13] = system: leukemic progenitor cells from 29 patients with AML; details: including poor-prognosis chromosome abnormalities; cited from earlier work
[14] = mice at active doses (16.7 mg/kg IV or 2 × 40 mg/kg PO)

Chain of CYP2D6 (P10635 whole entry): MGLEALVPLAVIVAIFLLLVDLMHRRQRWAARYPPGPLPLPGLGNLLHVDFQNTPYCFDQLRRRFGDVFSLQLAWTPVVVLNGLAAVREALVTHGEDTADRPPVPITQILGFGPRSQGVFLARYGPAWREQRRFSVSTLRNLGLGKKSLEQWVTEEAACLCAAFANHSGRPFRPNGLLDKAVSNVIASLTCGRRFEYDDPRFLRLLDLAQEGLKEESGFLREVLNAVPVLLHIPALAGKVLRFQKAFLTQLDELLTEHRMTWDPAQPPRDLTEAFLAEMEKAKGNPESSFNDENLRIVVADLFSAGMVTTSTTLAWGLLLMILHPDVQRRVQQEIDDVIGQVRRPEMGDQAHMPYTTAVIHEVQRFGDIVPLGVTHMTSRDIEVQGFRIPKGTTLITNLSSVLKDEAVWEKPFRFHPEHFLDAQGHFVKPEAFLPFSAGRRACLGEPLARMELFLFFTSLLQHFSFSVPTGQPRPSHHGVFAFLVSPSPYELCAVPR

CC(C)(C)NC(=O)Nc1nc2nc(Nc3ccc4nsnc4c3)ncc2cc1-c1c(Cl)cccc1Cl [SAR103168, 1-[2-(2,1,3-benzothiadiazol-5-ylamino)-6-(2,6-dicholophenyl)-pyridol[2,3-d]pyrimidin-7-yl]-3′-tert-butylurea]
transient decrease in peripheral blasts ([1]; efficacy population): One patient
clinical benefit ([1]; within the tested dose range): did not demonstrate a clear clinical benefit
activity against EGFR [2]: Nanomolar activity
discontinuation of study treatment due to adverse events ([3]; 29 treated patients): 10.3%
SAE Preferred Term ([3]; planned dose level 1.2 mg/m^2, Relationship to Study Drug: No): Multi-organ failure; also recorded: Bacteremia; also recorded: Pneumonia fungal; also recorded: Febrile neutropenia
SAE Preferred Term ([3]; planned dose level 1.2 mg/m^2, Relationship to Study Drug: Yes): Echocardiogram abnormal
SAE Preferred Term ([3]; planned dose level 1.7 mg/m^2, Relationship to Study Drug: No): Deep vein thrombosis; also recorded: Febrile neutropenia; also recorded: Staphylococcal sepsis; also recorded: Disease progression; also recorded: Pulmonary embolism
SAE Preferred Term ([3]; planned dose level 2.4 mg/m^2, Relationship to Study Drug: No): Perirectal abscess; also recorded: Febrile neutropenia; also recorded: Anemia; also recorded: Disease progression; also recorded: Septic shock
SAE Preferred Term ([3]; planned dose level 4.8 mg/m^2, Relationship to Study Drug: No): Bone pain; also recorded: Febrile neutropenia; also recorded: Disease progression
SAE Preferred Term ([3]; planned dose level 9.6 mg/m^2, Relationship to Study Drug: No): Pneumonia; also recorded: Bacteremia; also recorded: Asthenia
SAE Preferred Term ([3]; planned dose level 14.4 mg/m^2, Relationship to Study Drug: No): Disease progression; also recorded: Sinusitis fungal; also recorded: Sepsis
contribution of CYP2D6 to the compound's metabolism (CYP2D6): ~ 20%
time by which mean plasma concentrations were below the limit of detection ([4]; all dose groups): ≤ 24 h
tlast ([4]; generally, over the dose range 1.2 to 14.4 mg/m2): ≤ 7 h
accumulation in exposures (Cmax or AUClast) upon multiple daily dosings ([4]; human, in vivo): limited accumulation
patient exposure (AUC) ([4]; human, in vivo, 14.4 mg/m2): ~ 1000 ng/h/mL
patient exposure (Cmax) ([4]; human, in vivo, 14.4 mg/m2): ~ 500 ng/mL
active dose in various tumor models (xenograft models; IV, in mice): 16.7 mg/kg
putative, partially active dose level (xenograft models; based on the preclinical data, human-equivalent of 10 mg/kg in mouse): ~ 30 mg/m^2
putative, partially active dose level (xenograft models; in mouse, preclinical data): 10 mg/kg
activity against Tie2 (Tie2): Nanomolar activity
activity against VEGFR2 [5]: Nanomolar activity
Human protein binding (Protein binding): > 99.3%
effect of administration on tumors (human AML leukemic cells): tumor regression
activity against FGFR [6]: Nanomolar activity
activity against the BCR-Abl kinase (BCR-Abl kinase): Nanomolar activity
activity against the Src kinase family (Src kinase family): Nanomolar activity
activity against PDGFR [7]: Nanomolar activity
AUCs achieved in animal models [8, 14]: ≥ 16000 ng/h/mL
Cmax achieved in animal models [8, 14]: ≥ 3600 ng/mL
exposures (AUCs) which demonstrated in vivo activity in xenograft models ([8]; xenograft models): 16000 ng/h/mL
maximum tolerated dose (MTD) [9]: prior to reaching the MTD
toxicity profile [10]: favorable toxicity profile
activity against VEGFR1 [11]: Nanomolar activity
IC50 of anti-leukemic effects [12]: nanomolar
AML patient samples sensitive to the agent [13]: over 85%
